SMILES strings stand for the structures.

Among the data in ChEMBL document CHEMBL1121825, “A potent, new, sedative--hypnotic agent: 5,7-dihydro-5,5,7,7-tetramethyl-3-(3-nitrophenyl)furo[3,4-e]-as-triazine 4-oxide” (J Med Chem, 1981) are ED50 and LD50 values, retold here.

Data set [1] concerns Mus musculus. Kind of data set: Ability to reinduce anesthesia in mice as a measure of in vivo sedative-hypnotic activity. In kind it is functional. The essentials:
(§1)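 Male Royal Hart mice (20–25 g) were anesthetized with hexobarbital 70.0 mg/kg iv. While they were regaining the righting reflex, compound was given ip. Reinduction was scored as loss of righting reflex for 10 min. ED50 (mg/kg) is the dose reinducing anesthesia in 50% of mice, estimated by probit analysis (Miller–Tainter).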

For data set [2], the system named is Mus musculus. Nature of the data set: Compound was tested for mortality in mice when administered intraperitoneally. In kind it is functional. The note with it: ip. The essentials:
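Male Royal Hart mice (20–25 g), groups of five, dosed ip 1 h before SaH 41-178 (50.0 mg/kg ip) to evoke seizures. ED50 is the dose preventing death in 50% of animals, estimated by probit analysis. At least 20 animals per drug.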

Data set [3] concerns Mus musculus. Kind of data set: Compound was tested for mortality in mice when administered perorally. In kind it is functional. The note with it: po. The method, boiled down:
(§2)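 Groups of five male Royal Hart mice (20–25 g) received test drug ip or orally 1 h before seizure induction with SaH 41-178 (50.0 mg/kg ip). ED50 is the dose preventing tonic convulsions or death in 50% of animals, by probit analysis.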

For data set [4], the system named is Mus musculus. Kind of data set: Ataxia effect in mice was tested when the compound was administered perorally. It is filed as functional. The note with it: po. The essentials: (§3)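 Male Royal Hart mice (20–25 g) were dosed orally and scored in a modified Irwin behavioural observation screen. ED50 values (mg/kg) were estimated by probit analysis after Miller and Tainter, with at least 20 animals per drug. Values were reported as ED50 ± SE, or as the evaluation at the highest nontoxic dose used.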

Data set [5] relates to Mus musculus. Kind of data set: Ataxia effect in mice was tested when the compound was administered intraperitoneally. The note with it: ip. In kind it is functional. The method, boiled down: (§4)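 Modified Irwin observational screen in male Royal Hart mice (20–25 g). ED50 (mg/kg) by probit analysis; at least 20 animals per drug.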
The subject of data set [6] is Mus musculus. Kind of data set: Compound was tested for reinduction of anesthesia in mice when administered intraperitoneally. In kind it is functional. The note with it: ip. The method, boiled down: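 Male Royal Hart mice (20–25 g) anaesthetised with hexobarbital (70.0 mg/kg iv) were given drug ip as they regained the righting reflex (modified Winter method). ED50 is the dose producing loss of righting reflex for 10 min in 50% of mice, by probit analysis.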

The subject of data set [7] is Mus musculus. Nature of the data set: Compound was tested for rotarod motor coordination in mice when administered intraperitoneally. It is filed as functional. To be noted: ip. The method, boiled down:
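Male Royal Hart mice (20–25 g), groups of five, were trained to ride a corrugated-paper-covered rod turning at 15 rpm for 60–90 s. They were retested 30 and 60 min after ip drug or saline. Percent change in rotarod time was taken against controls. ED50 is the dose cutting rotarod time by 50%, estimated by probit analysis. At least 20 animals per drug.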
On the technique in general: The rotarod test checks motor coordination on a turning rod.

Data set [8] has as its system Mus musculus. Nature of the data set: Compound was tested for rotarod motor coordination in mice when administered perorally. In kind it is functional. To be noted: po. The essentials: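 Modified Dunham–Miya rotarod test. Groups of five male Royal Hart mice (20–25 g) were trained on a 15 rpm corrugated rod for 60–90 s, then retested 30 and 60 min after drug or saline (ip or oral). Percent change in riding time versus controls; ED50 is the dose giving a 50% decrease, by probit analysis.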

Data set [9] relates to Mus musculus. Nature of the data set: Docility effect in mice was tested when the compound was administered ip. In kind it is functional. The essentials: as §4
In data set [10] the test system is Mus musculus. Kind of data set: Docility effect in mice was tested when the compound was administered perorally. In kind it is functional. To be noted: po. The essentials:
(§5)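 Oral dosing of male Royal Hart mice (20–25 g), scored by a modified Irwin behavioural screen. ED50 (mg/kg) estimated by probit analysis; at least 20 animals per drug.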

For data set [11], the system named is Mus musculus. Nature of the data set: Compound was tested for tonic convulsions when administered intraperitoneally. In kind it is functional. The note with it: ip. The essentials:
as §2

In data set [12] the test system is Mus musculus. Nature of the data set: Righting reflex effect in mice was tested when the compound was administered intraperitoneally. It is filed as functional. To be noted: ip. The essentials: as §4
For data set [13], the system named is Mus musculus. Nature of the data set: Righting reflex effect in mice was tested when the compound was administered perorally. In kind it is functional. The note with it: po. The method, boiled down: as §3
Data set [14] has as its system Mus musculus. Kind of data set: Hypomotility effect in mice was tested when the compound was administered intraperitoneally. In kind it is functional. To be noted: ip. The method, boiled down: as §4
In data set [15] the test system is Mus musculus. Kind of data set: Hypomotility effect in mice was tested when the compound was administered perorally. It is filed as functional. To be noted: po. The essentials: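 Modified Irwin behavioral observation in male Royal Hart mice (20–25 g), observed for 2 h after dosing. ED50 (mg/kg) estimated by probit analysis per Miller and Tainter. At least 20 animals per drug.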

Data set [16] relates to Mus musculus. Kind of data set: Prehensile effect in mice was tested when the compound was administered intraperitoneally. In kind it is functional. To be noted: ip. The essentials:
as §4

Data set [17] relates to Mus musculus. Kind of data set: Prehensile effect in mice was tested when the compound was administered perorally. In kind it is functional. The note with it: po. The essentials:
as §5

Data set [18] in a line: Acute toxicity in mice after 2 hours when administered intraperitoneally. In kind it is organism-based. To be noted: mouse, in vivo, ip. The method, boiled down: (§6)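 Male Royal Hart mice (20–25 g) dosed intraperitoneally or orally; deaths scored at 2 h and 72 h. LD50 (mg/kg) estimated by probit analysis (Miller–Tainter), with at least 20 animals per drug.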
The nature of data set [19]: Acute toxicity in mice after 2 hours when administered perorally. It is filed as organism-based. To be noted: mouse, in vivo, po. The method, boiled down: as §6
Data set [20] is described as follows: Acute toxicity in mice after 72 hours when administered intraperitoneally. It is filed as organism-based. The note with it: mouse, in vivo, ip. The essentials:
as §6

Data set [21] in a line: Acute toxicity in mice after 72 hours when administered perorally. In kind it is organism-based. The note with it: mouse, in vivo, po. The method, boiled down:
as §6

In data set [22] the test system is Rattus norvegicus. Kind of data set: Hypomotility effect in rats was tested when the compound was administered perorally. It is filed as functional. To be noted: po. The method, boiled down: (§7)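 Modified Irwin behavioural observation in male Wistar rats (130–160 g). ED50 (mg/kg) obtained by probit analysis; minimum 20 animals per drug.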
Data set [23] concerns Rattus norvegicus. Kind of data set: Ataxia effect in rats was tested when the compound was administered perorally. In kind it is functional. To be noted: po. The method, boiled down: as §7
The subject of data set [24] is Rattus norvegicus. Nature of the data set: Righting reflex effect in rats was tested when the compound was administered perorally. In kind it is functional. The note with it: po. The essentials:
as §7

Data set [25] is described as follows: Acute toxicity in rats after 2 hours when administered perorally. It is filed as organism-based. To be noted: rat, in vivo, po. The essentials: (§8)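 Male Wistar rats (130–160 g) dosed orally; lethality read at 2 h and 72 h. LD50 (mg/kg) derived by probit analysis (Miller–Tainter), using a minimum of 20 animals per drug.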
Data set [26] deals with Mus musculus. Nature of the data set: Compound was tested for tonic convulsions when administered perorally. In kind it is functional. The note with it: po. The method, boiled down:
as §2

Data set [27] is described as follows: Acute toxicity in rats after 72 hours when administered perorally. The note with it: rat, in vivo, po. In kind it is organism-based. The method, boiled down: as §8
The subject of data set [28] is Mus musculus. Kind of data set: Tested for ability to reinduce anesthesia in mice when administered intraperitoneally as a measure of in vivo sedative-hypnotic activity; D represents Toxic. It is filed as functional, organism-based. The essentials:
as §1

Consider `CC1(C)OC(C)(C)c2c1nnc(-c1cccc(F)c1)[n+]2[O-]`, for which the ED50 in data set [1] stood at 74.9 mg/kg.

`CC1(C)C/C(=N\Nc2ccccc2[N+](=O)[O-])C(C)(C)O1` returned an ED50 in [1] of 1000 mg/kg.

Turning to `CC1(C)OC(C)(C)c2nc(-c3ccccn3)nnc21`, in data set [1], the 50% effect level (ED50) was put at a dose of 21 mg/kg.

`CC1(C)OC(C)(C)c2nnc(-c3ccccc3)cc21.Cl` displayed an ED50 in data set [1] of 112 mg/kg.

In data set [1], `CC1(C)CSCC(C)(C)c2nc(-c3ccccc3)nnc21` displayed an ED50 of 31.3 mg/kg.

Consider `Cc1ccccc1-n1c(C)nc2ccccc2c1=O` [METHAQUALONE], for which the median effective dose (ED50) in data set [2] is 25 mg/kg; in [3], 45 mg/kg; in data set [4] it was 23 mg/kg; in data set [5], 29 mg/kg; in data set [6], 19 mg/kg; in data set [7], 25 mg/kg. The 50% effective dose (ED50) in data set [8] is 36 mg/kg; in data set [9], 31 mg/kg; in [10], 20 mg/kg; in data set [1], 20 mg/kg; in [11] it was 25 mg/kg; in data set [12], 34 mg/kg. Further, the ED50 was found to be 23 mg/kg in data set [13]; 34 mg/kg in data set [14]; 25 mg/kg in [15]; 37 mg/kg in data set [16]; 30 mg/kg in [17]; 44 mg/kg in data set [22]. Besides, the median effective dose (ED50) in [23] was found to be 23 mg/kg; in data set [24] it was 52 mg/kg; in data set [26] it was 39 mg/kg. For the same molecule, the LD50 at 2 h in data set [18] was 565 mg/kg; in data set [19], over 400 mg/kg; in data set [25], over 800 mg/kg. Also, the LD50 at 72 h in data set [20] is 470 mg/kg; in data set [21] it was over 400 mg/kg; in [27], 185 mg/kg.

Consider `CCCc1nc(-c2ccccn2)nnc1C`, for which, in data set [28], the ED50 entry is “Toxic”.

In the case of `CC1(C)NC(C)(C)c2c1nnc(-c1ccccc1)[n+]2[O-]`, the ED50 in data set [1] worked out at 1000 mg/kg.

Molecule `CC1(C)OC(C)(C)c2nc(-c3cccc[n+]3[O-])nnc21` returned an ED50 in [1] of 138 mg/kg.

`CC1(C)OC(C)(C)c2c1ncc(-c1ccccc1)[n+]2[O-].Cl` showed an ED50 in data set [1] of 1000 mg/kg.

`CCCc1nnc(-c2ccccn2)nc1C`: the ED50 entry in data set [28] is “Toxic”.

In data set [1], `Cc1cccc(-c2nnc3c([n+]2[O-])C(C)(C)OC3(C)C)c1` came in with an ED50 of 150 mg/kg.

Take `CC1(C)C/C(=N\Nc2ccccc2)C(C)(C)O1`: the ED50 in data set [1] worked out at 162 mg/kg.

For the molecule `CC1(C)OC(C)(C)c2nc(-c3cnccn3)nnc21`, in data set [1], the 50% effect level (ED50) was put at a dose of 100 mg/kg.

As to `CC1(C)CSCC(C)(C)c2nc(-c3ccccn3)nnc21`, in [28], the ED50 result is “Toxic”.

On to `CC1(C)OC(C)(C)c2nc(-c3ccc(Cl)cn3)nnc21`, for which, in data set [1], the 50% effect level (ED50) was put at a dose of 66.7 mg/kg.

Turning to `CC1(C)OC(C)(C)c2nc(-c3cccnc3)nnc21`, the ED50 in data set [1] stood at 28.1 mg/kg.

Take `CC1(C)OC(C)(C)c2c1nnc(-c1cccc(C(F)(F)F)c1)[n+]2[O-]`: the median effective dose (ED50) in [1] stood at 66.7 mg/kg.

`CC1(C)Cc2nnc(-c3ccccc3)[n+]([O-])c2C(C)(C)O1`: the ED50 in [1] was 122 mg/kg.

As usually defined, the ED50 is the dose that gives a 50% effect, or the effect in half of the subjects. What is called LD50 is the dose at which mortality reaches 50%. Read a high LD50 as a less toxic substance.
